Data from ChEMBL document CHEMBL2029228, “Antimalarial activity of 9a-N substituted 15-membered azalides with improved in vitro and in vivo activity over azithromycin” (J Med Chem, 2012).

Experiments:
Plasmodium falciparum = test: Antimalarial activity against mefloquine-resistant Plasmodium falciparum TM91C235 assessed as [3H]hypoxanthine incorporation after 48 hrs; type: functional, organism-based
Method in brief: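 Tritiated hypoxanthine incorporation assay (Desjardins method, Milhous modification) with 48 h drug exposure. Uses P. falciparum clone TM91C235 (Southeast Asian, mefloquine-resistant). Compounds 2-fold diluted over 11 concentrations. IC50 derived by nonlinear logistic dose-response fitting, averaged where multiple runs were done.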

HepG2 = test: Cytotoxicity against human HepG2 cells after 24 hrs by MTS assay; type: cell-based; conditions: HepG2, 24 h
Method in brief: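 HepG2 cells kept in RPMI 1640 with 10% FBS plus antibiotics at 37 °C, 5% CO₂. 50 000 cells per well exposed to 10 two-fold serial dilutions for 24 h. MTS reagent then added for 2 h more, absorbance read at 490 nm, IC50 derived.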

Row | Structure (SMILES) | IC50 (Plasmodium falciparum) | IC50 (HepG2)
1 | CC[C@H]1OC(=O)[C@H](C)[C@@H](O)[C@H](C)[C@@H](O[C@@H]2O[C@H](C)C[C@H](N(C)C)[C@H]2O)[C@](C)(O)C[C@@H](C)CN(CCCNC(=O)[C@H](C)c2ccc3cc(OC)ccc3c2)[C@H](C)[C@@H](O)[C@]1(C)O | 520 nM | –
2 | CC[C@H]1OC(=O)[C@H](C)[C@@H](O[C@H]2C[C@@](C)(OC)[C@@H](O)[C@H](C)O2)[C@H](C)[C@@H](O[C@@H]2O[C@H](C)C[C@H](N(C)C)[C@H]2O)[C@](C)(O)C[C@@H](C)CN(CCCNCc2ccncc2)[C@H](C)[C@@H](O)[C@]1(C)O | 568 nM | > 50000 nM
3 | CC[C@H]1OC(=O)[C@H](C)[C@@H](O[C@H]2C[C@@](C)(OC)[C@@H](O)[C@H](C)O2)[C@H](C)[C@@H](O[C@@H]2O[C@H](C)C[C@H](N(C)C)[C@H]2O)[C@](C)(O)C[C@@H](C)CN(CCC(=O)NCCCc2ccccc2)[C@H](C)[C@@H](O)[C@]1(C)O | 89 nM | 40000 nM
4 | CC[C@H]1OC(=O)[C@H](C)[C@@H](O[C@H]2C[C@@](C)(OC)[C@@H](O)[C@H](C)O2)[C@H](C)[C@@H](O[C@@H]2O[C@H](C)C[C@H](N(C)C)[C@H]2O)[C@](C)(O)C[C@@H](C)CN(CCC(=O)NCc2ccccc2)[C@H](C)[C@@H](O)[C@]1(C)O | 261 nM | > 50000 nM
5 | CC[C@H]1OC(=O)[C@H](C)[C@@H](O[C@H]2C[C@@](C)(OC)[C@@H](O)[C@H](C)O2)[C@H](C)[C@@H](O[C@@H]2O[C@H](C)C[C@H](N(C)C)[C@H]2O)[C@](C)(O)C[C@@H](C)CN(CCCNC(=O)CCCCc2ccccc2)[C@H](C)[C@@H](O)[C@]1(C)O | 92 nM | 49000 nM
6 | CC[C@H]1OC(=O)[C@H](C)[C@@H](O[C@H]2C[C@@](C)(OC)[C@@H](O)[C@H](C)O2)[C@H](C)[C@@H](O[C@@H]2O[C@H](C)C[C@H](N(C)C)[C@H]2O)[C@](C)(O)C[C@@H](C)CN(CCCNCc2cccc3ccccc23)[C@H](C)[C@@H](O)[C@]1(C)O | 25 nM | 10000 nM
7 | CC[C@H]1OC(=O)[C@H](C)[C@@H](O)[C@H](C)[C@@H](O[C@@H]2O[C@H](C)C[C@H](N(C)C)[C@H]2O)[C@](C)(O)C[C@@H](C)CN(CCCNCc2ccnc3ccccc23)[C@H](C)[C@@H](O)[C@]1(C)O | 264 nM | > 50000 nM
8 | CCOc1ccc2ccccc2c1CNCCCN1C[C@H](C)C[C@@](C)(O)[C@H](O[C@@H]2O[C@H](C)C[C@H](N(C)C)[C@H]2O)[C@@H](C)[C@H](O[C@H]2C[C@@](C)(OC)[C@@H](O)[C@H](C)O2)[C@@H](C)C(=O)O[C@H](CC)[C@@](C)(O)[C@H](O)[C@H]1C | 26 nM | 7000 nM
9 | CC[C@H]1OC(=O)[C@H](C)[C@@H](O)[C@H](C)[C@@H](O)[C@](C)(O)C[C@@H](C)CN(CCCNC(=O)c2ocnc2C)[C@H](C)[C@@H](O)[C@]1(C)O | > 21300 nM | –
10 | CC[C@H]1OC(=O)[C@H](C)[C@@H](O[C@H]2C[C@@](C)(OC)[C@@H](O)[C@H](C)O2)[C@H](C)[C@@H](O[C@@H]2O[C@H](C)C[C@H](N(C)C)[C@H]2O)[C@](C)(O)C[C@@H](C)CN(CCCNC(=O)Cc2cccc3ccccc23)[C@H](C)[C@@H](O)[C@]1(C)O | 62 nM | –
11 | CC[C@H]1OC(=O)[C@H](C)[C@@H](O[C@H]2C[C@@](C)(OC)[C@@H](O)[C@H](C)O2)[C@H](C)[C@@H](O[C@@H]2O[C@H](C)C[C@H](N(C)C)[C@H]2O)[C@](C)(O)C[C@@H](C)CN(CCCNC(=O)Cc2ccc3ccccc3c2)[C@H](C)[C@@H](O)[C@]1(C)O | 79 nM | 40000 nM
12 | CC[C@H]1OC(=O)[C@H](C)[C@@H](O[C@H]2C[C@@](C)(OC)[C@@H](O)[C@H](C)O2)[C@H](C)[C@@H](O[C@@H]2O[C@H](C)C[C@H](N(C)C)[C@H]2O)[C@](C)(O)C[C@@H](C)CN(CCCNC(=O)CCCc2ccccc2)[C@H](C)[C@@H](O)[C@]1(C)O | 85 nM | > 50000 nM
13 | CC[C@H]1OC(=O)[C@H](C)[C@@H](O[C@H]2C[C@@](C)(OC)[C@@H](O)[C@H](C)O2)[C@H](C)[C@@H](O[C@@H]2O[C@H](C)C[C@H](N(C)C)[C@H]2O)[C@](C)(O)C[C@@H](C)CN(CCCNCc2ccccn2)[C@H](C)[C@@H](O)[C@]1(C)O | 1480 nM | –
14 | CC[C@H]1OC(=O)[C@H](C)[C@@H](O[C@H]2C[C@@](C)(OC)[C@@H](O)[C@H](C)O2)[C@H](C)[C@@H](O[C@@H]2O[C@H](C)C[C@H](N(C)C)[C@H]2O)[C@](C)(O)C[C@@H](C)CN(CCCNC(=O)[C@H](C)c2ccc3cc(OC)ccc3c2)[C@H](C)[C@@H](O)[C@]1(C)O | 58 nM | 20000 nM
15 | CC[C@H]1OC(=O)[C@H](C)[C@@H](O[C@H]2C[C@@](C)(OC)[C@@H](O)[C@H](C)O2)[C@H](C)[C@@H](O[C@@H]2O[C@H](C)C[C@H](N(C)C)[C@H]2O)[C@](C)(O)C[C@@H](C)CN(CCC(=O)NCCc2ccccc2)[C@H](C)[C@@H](O)[C@]1(C)O | 367 nM | > 50000 nM
16 | CC[C@H]1OC(=O)[C@H](C)[C@@H](O[C@H]2C[C@@](C)(OC)[C@@H](O)[C@H](C)O2)[C@H](C)[C@@H](O[C@@H]2O[C@H](C)C[C@H](N(C)C)[C@H]2O)[C@](C)(O)C[C@@H](C)CN(CCCNCCCCc2ccccc2)[C@H](C)[C@@H](O)[C@]1(C)O | 51 nM | 16000 nM

Row | Structure (SMILES) | IC50 (Plasmodium falciparum) | IC50 (HepG2)
17 | CC[C@H]1OC(=O)[C@H](C)[C@@H](O[C@H]2C[C@@](C)(OC)[C@@H](O)[C@H](C)O2)[C@H](C)[C@@H](O[C@@H]2O[C@H](C)C[C@H](N(C)C)[C@H]2O)[C@](C)(O)C[C@@H](C)CN(CCCNCc2cnc3ccccc3c2)[C@H](C)[C@@H](O)[C@]1(C)O | 50 nM | 45000 nM
18 | CC[C@H]1OC(=O)[C@H](C)[C@@H](O[C@H]2C[C@@](C)(OC)[C@@H](O)[C@H](C)O2)[C@H](C)[C@@H](O[C@@H]2O[C@H](C)C[C@H](N(C)C)[C@H]2O)[C@](C)(O)C[C@@H](C)CN(CCCNCc2ccccc2)[C@H](C)[C@@H](O)[C@]1(C)O | 104 nM | > 50000 nM
19 | CC[C@H]1OC(=O)[C@H](C)[C@@H](O[C@H]2C[C@@](C)(OC)[C@@H](O)[C@H](C)O2)[C@H](C)[C@@H](O[C@@H]2O[C@H](C)C[C@H](N(C)C)[C@H]2O)[C@](C)(O)C[C@@H](C)CN(CCCNCc2cccnc2)[C@H](C)[C@@H](O)[C@]1(C)O | 391 nM | > 50000 nM
20 | CC[C@H]1OC(=O)[C@H](C)[C@@H](O)[C@H](C)[C@@H](O)[C@](C)(O)C[C@@H](C)CN(CCCNCc2cnc3ccccc3c2)[C@H](C)[C@@H](O)[C@]1(C)O | 1890 nM | > 50000 nM
21 | CC[C@H]1OC(=O)[C@H](C)[C@@H](O[C@H]2C[C@@](C)(OC)[C@@H](O)[C@H](C)O2)[C@H](C)[C@@H](O[C@@H]2O[C@H](C)C[C@H](N(C)C)[C@H]2O)[C@](C)(O)C[C@@H](C)CN(CCCNC(=O)c2ocnc2C)[C@H](C)[C@@H](O)[C@]1(C)O | 878 nM | –
22 | CC[C@H]1OC(=O)[C@H](C)[C@@H](O)[C@H](C)[C@@H](O[C@@H]2O[C@H](C)C[C@H](N(C)C)[C@H]2O)[C@](C)(O)C[C@@H](C)CN(CCCNCc2ccncc2)[C@H](C)[C@@H](O)[C@]1(C)O | 3890 nM | > 50000 nM
23 | CC[C@H]1OC(=O)[C@H](C)[C@@H](O)[C@H](C)[C@@H](O[C@@H]2O[C@H](C)C[C@H](N(C)C)[C@H]2O)[C@](C)(O)C[C@@H](C)CN(CCCNc2ccnc3cc(Cl)ccc23)[C@H](C)[C@@H](O)[C@]1(C)O | 13 nM | 35000 nM
24 | CC[C@H]1OC(=O)[C@H](C)[C@@H](O)[C@H](C)[C@@H](O)[C@](C)(O)C[C@@H](C)CN(CCCNCc2ccc3ccccc3n2)[C@H](C)[C@@H](O)[C@]1(C)O | 1970 nM | > 50000 nM
25 | CC[C@H]1OC(=O)[C@H](C)[C@@H](O[C@H]2C[C@@](C)(OC)[C@@H](O)[C@H](C)O2)[C@H](C)[C@@H](O[C@@H]2O[C@H](C)C[C@H](N(C)C)[C@H]2O)[C@](C)(O)C[C@@H](C)CN(CCCNCc2ccc3ccccc3n2)[C@H](C)[C@@H](O)[C@]1(C)O | 62 nM | 28000 nM
26 | CC[C@H]1OC(=O)[C@H](C)[C@@H](O[C@H]2C[C@@](C)(OC)[C@@H](O)[C@H](C)O2)[C@H](C)[C@@H](O[C@@H]2O[C@H](C)C[C@H](N(C)C)[C@H]2O)[C@](C)(O)C[C@@H](C)CN(CCC(=O)NCc2cccc3ccccc23)[C@H](C)[C@@H](O)[C@]1(C)O | 79 nM | 49000 nM
27 | CC[C@H]1OC(=O)[C@H](C)[C@@H](O[C@H]2C[C@@](C)(OC)[C@@H](O)[C@H](C)O2)[C@H](C)[C@@H](O[C@@H]2O[C@H](C)C[C@H](N(C)C)[C@H]2O)[C@](C)(O)C[C@@H](C)CN(CCCNC(=O)Cc2ccccc2)[C@H](C)[C@@H](O)[C@]1(C)O | 233 nM | > 50000 nM
28 | CC[C@H]1OC(=O)[C@H](C)[C@@H](O)[C@H](C)[C@@H](O[C@@H]2O[C@H](C)C[C@H](N(C)C)[C@H]2O)[C@](C)(O)C[C@@H](C)CN(CCCNc2ccnc3ccccc23)[C@H](C)[C@@H](O)[C@]1(C)O | 437 nM | > 50000 nM
29 | CC[C@H]1OC(=O)[C@H](C)[C@@H](O)[C@H](C)[C@@H](O[C@@H]2O[C@H](C)C[C@H](N(C)C)[C@H]2O)[C@](C)(O)C[C@@H](C)CN(CCCNC(=O)Cc2cccc3ccccc23)[C@H](C)[C@@H](O)[C@]1(C)O | 1370 nM | –
30 | CC[C@H]1OC(=O)[C@H](C)[C@@H](O)[C@H](C)[C@@H](O[C@@H]2O[C@H](C)C[C@H](N(C)C)[C@H]2O)[C@](C)(O)C[C@@H](C)CN(CCCNCc2cnc3ccccc3c2)[C@H](C)[C@@H](O)[C@]1(C)O | 201 nM | –
31 | CC[C@H]1OC(=O)[C@H](C)[C@@H](O)[C@H](C)[C@@H](O[C@@H]2O[C@H](C)C[C@H](N(C)C)[C@H]2O)[C@](C)(O)C[C@@H](C)CN(CCCNCc2ccc3ccccc3n2)[C@H](C)[C@@H](O)[C@]1(C)O | 164 nM | –
